The values that follow come from ChEMBL document CHEMBL1137002, “Synthesis and electrochemistry of 2-ethenyl and 2-ethanyl derivatives of 5-nitroimidazole and antimicrobial activity against Giardia lamblia” (J Med Chem, 2009).

Active and inactive are the calls of the source. The rule behind the calls is not given here.

In the first data set the test system is Giardia intestinalis. Nature of the data set: Antigiardial activity against metronidazole-sensitive Giardia lamblia isolate 106 trophozoite after 2 days by bactiter-glo viability assay. Particulars: Giardia duodenalis, isolate 106, 48 h. It is filed as functional, organism-based. The gist of the method: (§1)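 Trophozoites from mid-log cultures in TYI-S-33 with 10% bovine serum and 1 mg/mL bovine bile, grown anaerobically. Mz-resistant lines kept on 50 μM Mz but grown without it for 2–3 days beforehand. 1000–2000 cells/well, 1:3 serial dilutions, final 20 μM to 0.4 nM. 2 days at 37 °C anaerobically. ATP luminescence read-out. EC50 taken by graphic extrapolation of concentration–response curves. Mean ± SE of three experiments.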
For `Cn1c([N+](=O)[O-])cnc1/C=C/c1cccc(F)c1`, the EC50 is 93.3 nM.

`Cn1c([N+](=O)[O-])cnc1/C=C/c1ccco1`: the EC50 is 363 nM.

With `Cn1c([N+](=O)[O-])cnc1/C=C/c1ccc(Br)cc1`, the EC50 was 200 nM.

Consider `Cn1c([N+](=O)[O-])cnc1/C=C/c1ccccc1`, for which the EC50 is 398 nM.

Regarding `Cc1ncc([N+](=O)[O-])n1CCO` [METRONIDAZOLE], the EC50 is 25700 nM.

`Cn1ccnc1/C=C/c1ncc([N+](=O)[O-])n1C` gave an EC50 of 251 nM.

The test system of the next data set is Giardia intestinalis. Briefly: Antigiardial activity against metronidazole-sensitive Giardia lamblia isolate 713 trophozoite after 2 days by bactiter-glo viability assay. It is filed as functional, organism-based. Particulars: Giardia duodenalis, isolate 713, 48 h. The gist of the method:
as §1
`Cn1c([N+](=O)[O-])cnc1/C=C/c1cccc(F)c1` gave an EC50 of 123 nM.

For `Cn1c([N+](=O)[O-])cnc1/C=C/c1ccco1`, the EC50 is 490 nM.

`Cn1c([N+](=O)[O-])cnc1/C=C/c1ccc(Br)cc1` showed an EC50 of 91.2 nM.

For the molecule `Cn1c([N+](=O)[O-])cnc1/C=C/c1ccccc1`, the EC50 was 525 nM.

`Cc1ncc([N+](=O)[O-])n1CCO` [METRONIDAZOLE] showed an EC50 of 44700 nM.

Turning to `Cn1ccnc1/C=C/c1ncc([N+](=O)[O-])n1C`, the EC50 was 1170 nM.

The test system of a further data set is Giardia intestinalis. Briefly: Antigiardial activity against Giardia lamblia GS/M trophozoites infected in C57BL/6 mouse assessed as parasite eradication in small intestine at 10 mg/kg, po administered as 5 doses for 3 days. The format is functional, organism-based. On the set-up: dose 10 mg/kg. The following applies: Giardia duodenalis. The gist of the method: (§2)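 Adult C57BL/6 mice infected orally with G. lamblia GS/M trophozoites; from 2 days post-infection, five oral gavage doses over 3 days (10 or 2 mg/kg), with controls given methylcellulose/PBS vehicle. Day 5: whole small intestine opened, placed in PBS on ice 10 min, shaken, and live trophozoites counted by hemocytometer under phase contrast. Mean ± SE of 3–7 animals; t test versus vehicle controls, p < 0.05.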
`Cn1c([N+](=O)[O-])cnc1/C=C/c1cccc(F)c1`: the result was Active.

Take `Cn1c([N+](=O)[O-])cnc1/C=C/c1ccco1`: the result was Active.

As for `Cn1c([N+](=O)[O-])cnc1/C=C/c1ccccc1`, the outcome was Active.

In the case of `Cc1ncc([N+](=O)[O-])n1CCO` [METRONIDAZOLE], the outcome was inactive.

Take `Cn1ccnc1/C=C/c1ncc([N+](=O)[O-])n1C`: the outcome was Active.

A further data set concerns Giardia intestinalis. Briefly: Antigiardial activity against metronidazole-resistant Giardia lamblia isolate 713 trophozoite after 2 days by bactiter-glo viability assay. It is filed as functional, organism-based. Particulars: Giardia duodenalis, isolate 713, 48 h. A digest of the protocol:
as §1
Regarding `Cn1c([N+](=O)[O-])cnc1/C=C/c1cccc(F)c1`, the EC50 was 25.7 nM.

Turning to `Cn1c([N+](=O)[O-])cnc1/C=C/c1ccco1`, the EC50 was 20.4 nM.

`Cn1c([N+](=O)[O-])cnc1/C=C/c1ccc(Br)cc1` had an EC50 of 8.13 nM.

Turning to `Cn1c([N+](=O)[O-])cnc1/C=C/c1ccccc1`, the EC50 is 20.4 nM.

`Cc1ncc([N+](=O)[O-])n1CCO` [METRONIDAZOLE] had an EC50 of 1480 nM.

Consider `Cn1ccnc1/C=C/c1ncc([N+](=O)[O-])n1C`, for which the EC50 was 51.3 nM.

In a further data set the test system is Giardia intestinalis. Briefly: Antigiardial activity against Giardia lamblia GS/M trophozoites infected in C57BL/6 mouse assessed as reduction in live trophozoite number in small intestine at 10 mg/kg, po administered as 5 doses for 3 days relative to control. It is filed as functional, Giardia duodenalis.
Conditions: not given
A digest of the protocol: as §2
As to `Cc1ncc([N+](=O)[O-])n1CCO` [METRONIDAZOLE], the “fold change (FC)” value is reported as 1000.

Staying with this data set, now noted: Giardia duodenalis.
On to `Cn1c([N+](=O)[O-])cnc1/C=C/c1cccc(F)c1`, for which the result was Active.

As to `Cn1c([N+](=O)[O-])cnc1/C=C/c1ccco1`, the outcome was Active.

With `Cn1c([N+](=O)[O-])cnc1/C=C/c1ccc(Br)cc1`, the outcome was inactive.

Consider `Cn1c([N+](=O)[O-])cnc1/C=C/c1ccccc1`, for which the outcome was Active.

`Cn1ccnc1/C=C/c1ncc([N+](=O)[O-])n1C`: the result was Active.

The subject of a further data set is Giardia intestinalis. Nature of the data set: Antigiardial activity against Giardia lamblia trophozoites isolates after 2 days by bactiter-glo viability assay. It is filed as functional, organism-based. The following applies: Giardia duodenalis, 48 h; read-out: EC50.
For `Cc1ncc([N+](=O)[O-])n1CCO` [METRONIDAZOLE], the EC50 is 2630 nM.

The data set is the same for the next values; noted with them: Giardia duodenalis, 48 h; read-out: pEC50 (converted).
As to `Cn1c([N+](=O)[O-])cnc1/C=C/c1cccc(F)c1`, the EC50 was 40.7 nM.

With `Cn1c([N+](=O)[O-])cnc1/C=C/c1ccco1`, the EC50 was 33.9 nM.

On to `Cn1c([N+](=O)[O-])cnc1/C=C/c1ccc(Br)cc1`, for which the EC50 is 49 nM.

For `Cn1c([N+](=O)[O-])cnc1/C=C/c1ccccc1`, the EC50 is 38.9 nM.

Take `Cn1ccnc1/C=C/c1ncc([N+](=O)[O-])n1C`: the EC50 was 75.9 nM.

Another data set relates to Giardia intestinalis. Nature of the data set: Antigiardial activity against Giardia lamblia GS/M trophozoites infected in C57BL/6 mouse assessed as reduction in live trophozoite number in small intestine at 2 mg/kg, po administered as 5 doses for 3 days. On the set-up: dose 2 mg/kg. The following applies: Giardia duodenalis. It is filed as functional, organism-based. A digest of the protocol: as §2
Take `Cn1c([N+](=O)[O-])cnc1/C=C/c1cccc(F)c1`: the outcome was Active.

Turning to `Cn1c([N+](=O)[O-])cnc1/C=C/c1ccc(Br)cc1`, the result was inactive.

For the molecule `Cc1ncc([N+](=O)[O-])n1CCO` [METRONIDAZOLE], the outcome was inactive.

Regarding `Cn1ccnc1/C=C/c1ncc([N+](=O)[O-])n1C`, the outcome was Active.

A further data set deals with HeLa. Briefly: Cytotoxicity against human HeLa cells after 2 days by Alamar blue assay. The following applies: 48 h. The format is cell-based.
What is called IC50 is the concentration at which inhibition is half-maximal. A high value points to a need for much substance. For the molecule `Cn1c([N+](=O)[O-])cnc1/C=C/c1cccc(F)c1`, the IC50 was greater than 100000 nM.

Regarding `Cn1c([N+](=O)[O-])cnc1/C=C/c1ccc(Br)cc1`, the IC50 is 72400 nM. That is a double-digit micromolar value.

With `Cn1c([N+](=O)[O-])cnc1/C=C/c1ccccc1`, the IC50 is greater than 100000 nM.

`Cn1ccnc1/C=C/c1ncc([N+](=O)[O-])n1C` gave an IC50 of 91200 nM. This lies in the double-digit micromolar range.

Tested on in the next data set: not listed separately
Briefly: Therapeutic index, ratio of IC50 for human HeLa cells to EC50 for Giardia lamblia trophozoites isolates. The format is cell-based. Particulars: read-out: Ratio IC50/EC50.
Take `Cn1c([N+](=O)[O-])cnc1/C=C/c1cccc(F)c1`: the selectivity ratio is greater than 2460.

For the molecule `Cn1c([N+](=O)[O-])cnc1/C=C/c1ccco1`, the selectivity ratio amounted to 2750.

Take `Cn1c([N+](=O)[O-])cnc1/C=C/c1ccc(Br)cc1`: the selectivity ratio amounted to 1480.

On to `Cn1c([N+](=O)[O-])cnc1/C=C/c1ccccc1`, for which the selectivity ratio is greater than 2570.

With `Cn1ccnc1/C=C/c1ncc([N+](=O)[O-])n1C`, the selectivity ratio was found to be 1200.

The next data set deals with Giardia intestinalis. Briefly: Antigiardial activity against metronidazole-resistant Giardia lamblia isolate 106 trophozoite after 2 days by bactiter-glo viability assay. It is filed as functional, organism-based. Particulars: Giardia duodenalis, isolate 106, 48 h. The gist of the method:
as §1
As for `Cn1c([N+](=O)[O-])cnc1/C=C/c1cccc(F)c1`, the EC50 was 30.9 nM.

As for `Cn1c([N+](=O)[O-])cnc1/C=C/c1ccco1`, the EC50 was 35.5 nM.

With `Cn1c([N+](=O)[O-])cnc1/C=C/c1ccc(Br)cc1`, the EC50 was 72.4 nM.

`Cn1c([N+](=O)[O-])cnc1/C=C/c1ccccc1` had an EC50 of 55 nM.

`Cc1ncc([N+](=O)[O-])n1CCO` [METRONIDAZOLE] had an EC50 of 3980 nM.

Take `Cn1ccnc1/C=C/c1ncc([N+](=O)[O-])n1C`: the EC50 is 87.1 nM.

The subject of the next data set is Mus musculus. Nature of the data set: Toxicity in C57BL/6 mouse at 10 mg/kg, po after 3 days. The format is organism-based. The arrangement: dose 10 mg/kg, route oral. The following applies: in vivo, 72 h. A digest of the protocol:
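G. lamblia GS/M-infected adult C57BL/6 mice were watched for clinically observable untoward effects across the 3-day treatment period, which consisted of five oral gavage doses at 10 mg/kg in methylcellulose/PBS given from day 2 after infection.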
On to `Cn1c([N+](=O)[O-])cnc1/C=C/c1cccc(F)c1`, for which the Activity entry is on record as “Non-toxic”.

For `Cn1c([N+](=O)[O-])cnc1/C=C/c1ccco1`, the Activity result is “Non-toxic”.

For `Cn1c([N+](=O)[O-])cnc1/C=C/c1ccc(Br)cc1`, the Activity entry is reported as “Non-toxic”.

Take `Cn1c([N+](=O)[O-])cnc1/C=C/c1ccccc1`: the Activity result was “Non-toxic”.

Regarding `Cn1ccnc1/C=C/c1ncc([N+](=O)[O-])n1C`, the Activity entry is “Non-toxic”.
